Experiments:
PBMC = experiment: Cytotoxicity against human PBMC cells assessed as reduction in cell viability after 72 hrs by MTT assay
L929 = experiment: Cytotoxicity against mouse L929 cells assessed as reduction in cell viability after 72 hrs by MTT assay; assay type: cell-based; conditions: L929, 72 h
Method in brief: (§1)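 MTT viability assay. Cancer lines grown in RPMI 1640 and L929 fibroblasts in DMEM, each with 10% FBS, 2 mM glutamine, penicillin/streptomycin, 37 °C, 5% CO2. PBMC were taken from healthy donors by density-gradient centrifugation, kept in RPMI with 20% FBS and stimulated with 2% phytohemagglutinin. Cells were exposed 72 h (0.01–27.32 µM). MTT 0.5 mg/mL for 3 h, absorbance read at 550 nm. IC50 with 95% CI from nonlinear regression; triplicate, ≥3 independent experiments.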

NCI-H460 = experiment: Cytotoxicity against human NCI-H460 cells assessed as reduction in cell viability after 72 hrs by MTT assay; conditions: NCI-H460, 72 h
PC-3 = experiment: Cytotoxicity against human PC3 cells assessed as reduction in cell viability after 72 hrs by MTT assay; assay type: functional, cell-based; conditions: PC-3, 72 h; method in brief: as §1
SF-295 = experiment: Cytotoxicity against human SF295 cells assessed as reduction in cell viability after 72 hrs by MTT assay; conditions: SF-295, 72 h
HCT-116 = experiment: Cytotoxicity against human HCT116 cells assessed as reduction in cell viability after 72 hrs by MTT assay; assay type: functional, cell-based; conditions: HCT-116, 72 h; method in brief: as §1
HL-60 = experiment: Cytotoxicity against human HL60 cells assessed as reduction in cell viability after 72 hrs by MTT assay; assay type: functional, cell-based; conditions: HL-60, 72 h; method in brief: as §1
OVCAR-8 = experiment: Cytotoxicity against human OVCAR8 cells assessed as reduction in cell viability after 72 hrs by MTT assay; conditions: OVCAR-8, 72 h
MX1 = experiment: Cytotoxicity against human MX1 cells assessed as reduction in cell viability after 72 hrs by MTT assay; conditions: MX1, 72 h
Jurkat = experiment: Cytotoxicity against human Jurkat cell viability after 72 hrs by MTT assay

| Structure (SMILES) | IC50 (PBMC) [µM] | IC50 (L929) [µM] | IC50 (NCI-H460) [µM] | IC50 (PC-3) [µM] | IC50 (SF-295) [µM] | IC50 (HCT-116) [µM] | IC50 (HL-60) [µM] | IC50 (OVCAR-8) [µM] | IC50 (MX1) [µM] | IC50 (Jurkat) [µM] |
| --- | --- | --- | --- | --- | --- | --- | --- | --- | --- | --- |
| COc1ccc(-n2cc(-c3ccco3)c3c2C(=O)c2ccccc2C3=O)cc1 | > 13.5 | > 13.5 | > 13.5 | > 13.5 | > 13.5 | > 13.5 | > 13.5 | – | – | – |
| O=C1c2ccccc2C(=O)c2c(-c3ccccc3[N+](=O)[O-])coc21 | > 15.7 | > 15.7 | 2.53 | 1.59 | 2.94 | 1.28 | 1.66 | 2.25 | 2.85 | 1.47 |
| CCCCn1cc(-c2ccc(Cl)cc2)c2c1C(=O)c1ccccc1C2=O | – | > 13.8 | – | > 13.8 | – | > 13.8 | > 13.8 | – | – | – |
| COc1ccc(-c2cn(-c3ccc(OC)cc3)c3c2C(=O)c2ccccc2C3=O)cc1 | > 12.2 | > 12.2 | > 12.2 | > 12.2 | > 12.2 | > 12.2 | > 12.2 | – | – | – |
| CCOC(=O)Cc1oc2c(c1-c1ccc(C)cc1)C(=O)c1ccccc1C2=O | > 13.4 | > 13.4 | > 13.4 | > 13.4 | > 13.4 | > 13.4 | > 13.4 | – | – | – |
| CCOC(=O)Cc1oc2c(c1-c1cccs1)C(=O)c1ccccc1C2=O | > 27.3 | > 27.3 | 9.09 | > 27.3 | > 27.3 | 13.7 | 5.91 | – | – | – |
| CCOC(=O)Cc1c(-c2cc(OC)c(OC)c(OC)c2)c2c(n1-c1cccc(Br)c1)C(=O)c1ccccc1C2=O | > 8.29 | > 8.29 | > 8.29 | > 8.29 | > 8.29 | > 8.29 | > 8.29 | – | – | – |
| COc1ccc(-n2cc(-c3ccc(C)cc3)c3c2C(=O)c2ccccc2C3=O)cc1 | > 12.7 | > 12.7 | > 12.7 | > 12.7 | > 12.7 | > 12.7 | > 12.7 | – | – | – |
| COc1ccc(-c2cn(-c3ccc(Cl)cc3)c3c2C(=O)c2ccccc2C3=O)cc1 | > 12.6 | > 12.6 | > 12.6 | > 12.6 | > 12.6 | > 12.6 | > 12.6 | – | – | – |
| COc1ccc(-n2cc(-c3ccccc3)c3c2C(=O)c2ccccc2C3=O)cc1 | > 13.2 | > 13.2 | > 13.2 | > 13.2 | > 13.2 | > 13.2 | > 13.2 | – | – | – |
| COc1ccc(-c2coc3c2C(=O)c2ccccc2C3=O)cc1OC | > 15 | > 15 | 4.07 | 3.89 | 3.74 | 5.2 | 3.41 | 4.69 | 5.05 | 3.71 |
| CSc1ccc(-c2coc3c2C(=O)c2ccccc2C3=O)cc1 | > 15.6 | > 15.6 | 4.68 | 2.49 | 3.43 | 6.03 | 3.09 | 4.09 | 4.74 | 2.18 |
| CCOC(=O)Cc1c(-c2ccc(C)cc2)c2c(n1-c1ccc(OC)cc1)C(=O)c1ccccc1C2=O | > 10.4 | > 10.4 | > 10.4 | > 10.4 | > 10.4 | > 10.4 | 3.36 | – | – | – |
| CCOC(=O)Cc1oc2c(c1-c1cc(OC)c(OC)c(OC)c1)C(=O)c1ccccc1C2=O | > 11.1 | > 11.1 | > 11.1 | 8.61 | 10.3 | > 11.1 | 4.01 | – | – | – |
| CCOC(=O)Cc1c(-c2ccccc2)c2c(n1-c1ccc(C)cc1)C(=O)c1ccccc1C2=O | > 11.1 | > 11.1 | > 11.1 | > 11.1 | > 11.1 | > 11.1 | > 11.1 | – | – | – |
| CCOC(=O)Cc1oc2c(c1-c1ccco1)C(=O)c1ccccc1C2=O | > 14.3 | > 14.3 | > 14.3 | > 14.3 | > 14.3 | > 14.3 | > 14.3 | – | – | – |
| COc1ccc(-n2cc(-c3ccc(F)cc3)c3c2C(=O)c2ccccc2C3=O)cc1 | > 12.6 | > 12.6 | > 12.6 | > 12.6 | > 12.6 | > 12.6 | > 12.6 | – | – | – |
| Cc1ccc(-c2cn(-c3ccc(Br)cc3)c3c2C(=O)c2ccccc2C3=O)cc1 | > 12.1 | > 12.1 | > 12.1 | > 12.1 | > 12.1 | > 12.1 | > 12.1 | – | – | – |

| Structure (SMILES) | IC50 (PBMC) [µM] | IC50 (L929) [µM] | IC50 (NCI-H460) [µM] | IC50 (PC-3) [µM] | IC50 (SF-295) [µM] | IC50 (HCT-116) [µM] | IC50 (HL-60) [µM] | IC50 (OVCAR-8) [µM] | IC50 (MX1) [µM] | IC50 (Jurkat) [µM] |
| --- | --- | --- | --- | --- | --- | --- | --- | --- | --- | --- |
| CCOC(=O)Cc1c(-c2ccc(OC)c(OC)c2)c2c(n1-c1cccc(Br)c1)C(=O)c1ccccc1C2=O | > 8.72 | > 8.72 | > 8.72 | > 8.72 | > 8.72 | > 8.72 | > 8.72 | – | – | – |
| Cc1ccc(-c2cn(-c3ccc(C)cc3)c3c2C(=O)c2ccccc2C3=O)cc1 | > 11.3 | > 11.3 | > 11.3 | > 11.3 | > 11.3 | > 11.3 | > 11.3 | – | – | – |
| CCOC(=O)Cc1c(-c2ccco2)c2c(n1-c1ccccc1)C(=O)c1ccccc1C2=O | > 11.8 | > 11.8 | > 11.8 | > 11.8 | > 11.8 | > 11.8 | > 11.8 | – | – | – |
| CCOC(=O)Cc1oc2c(c1-c1ccccc1)C(=O)c1ccccc1C2=O | > 13.9 | > 13.9 | 8.86 | > 13.9 | > 13.9 | 12.5 | 8.38 | – | – | – |
| COc1ccc(-c2cn(-c3ccccc3)c3c2C(=O)c2ccccc2C3=O)cc1 | > 13 | > 13 | > 13 | > 13 | > 13 | > 13 | > 13 | – | – | – |
| CCOC(=O)Cc1c(-c2ccc(C)cc2)c2c(n1-c1ccc(C)cc1)C(=O)c1ccccc1C2=O | > 10.8 | > 10.8 | > 10.8 | > 10.8 | > 10.8 | > 10.8 | > 10.8 | – | – | – |
| CCOC(=O)Cc1c(-c2ccc(Cl)cc2)c2c(n1-c1ccc(OC)cc1)C(=O)c1ccccc1C2=O | > 10 | > 10 | > 10 | > 10 | > 10 | > 10 | > 10 | – | – | – |
| Cc1ccc(-c2cn(-c3cccc(Br)c3)c3c2C(=O)c2ccccc2C3=O)cc1 | > 13.2 | > 13.2 | > 13.2 | > 13.2 | > 13.2 | > 13.2 | > 13.2 | – | – | – |
| CCOC(=O)Cc1oc2c(c1-c1cccc3ccccc13)C(=O)c1ccccc1C2=O | > 12.2 | > 12.2 | > 12.2 | > 12.2 | > 12.2 | > 12.2 | 6.69 | – | – | – |
| CCOC(=O)Cc1c(-c2ccc(OC)c(OC)c2)c2c(n1-c1ccc(Br)cc1)C(=O)c1ccccc1C2=O | > 17.4 | > 17.4 | > 17.4 | > 17.4 | 6.45 | > 17.4 | > 17.4 | – | – | – |
| CCOC(=O)Cc1c(-c2ccc(OC)c(OC)c2)c2c(n1-c1ccc(Cl)cc1)C(=O)c1ccccc1C2=O | > 9.45 | > 9.45 | > 9.45 | > 9.45 | > 9.45 | > 9.45 | > 9.45 | – | – | – |
| COc1ccc(-c2cn(-c3ccc(F)cc3)c3c2C(=O)c2ccccc2C3=O)cc1 | > 13.2 | > 13.2 | > 13.2 | > 13.2 | > 13.2 | > 13.2 | > 13.2 | – | – | – |
| CCOC(=O)Cc1oc2c(c1-c1ccc(OC)c(OC)c1)C(=O)c1ccccc1C2=O | > 11.9 | 8.47 | 7.53 | > 11.9 | > 11.9 | 6.16 | 3.97 | – | – | – |
| CCOC(=O)Cc1oc2c(c1-c1ccc(Cl)cc1)C(=O)c1ccccc1C2=O | > 12.7 | > 12.7 | > 12.7 | > 12.7 | > 12.7 | > 12.7 | 10.2 | – | – | – |
| CCOC(=O)Cc1oc2c(c1-c1ccc(OC)cc1)C(=O)c1ccccc1C2=O | > 12.8 | > 12.8 | > 12.8 | > 12.8 | > 12.8 | > 12.8 | > 12.8 | – | – | – |
| CCOC(=O)Cc1oc2c(c1/C=C/c1ccccc1)C(=O)c1ccccc1C2=O | > 13 | > 13 | > 13 | > 13 | > 13 | > 13 | 10.7 | – | – | – |
| CCOC(=O)Cc1c(-c2cccs2)c2c(n1-c1ccccc1)C(=O)c1ccccc1C2=O | > 11.3 | > 11.3 | > 11.3 | > 11.3 | > 11.3 | > 11.3 | 2.63 | – | – | – |
